Tests used:
Vitamin D3 receptor = target: T1, Vitamin D3 receptor (Homo sapiens, UniProt P11473); assay: Antagonist activity at human VDR transfected in HEK293T cells measured after 24 hrs by luciferase reporter gene assay; format: cell-based, HEK-293T
T1 sequence (P11473 whole entry): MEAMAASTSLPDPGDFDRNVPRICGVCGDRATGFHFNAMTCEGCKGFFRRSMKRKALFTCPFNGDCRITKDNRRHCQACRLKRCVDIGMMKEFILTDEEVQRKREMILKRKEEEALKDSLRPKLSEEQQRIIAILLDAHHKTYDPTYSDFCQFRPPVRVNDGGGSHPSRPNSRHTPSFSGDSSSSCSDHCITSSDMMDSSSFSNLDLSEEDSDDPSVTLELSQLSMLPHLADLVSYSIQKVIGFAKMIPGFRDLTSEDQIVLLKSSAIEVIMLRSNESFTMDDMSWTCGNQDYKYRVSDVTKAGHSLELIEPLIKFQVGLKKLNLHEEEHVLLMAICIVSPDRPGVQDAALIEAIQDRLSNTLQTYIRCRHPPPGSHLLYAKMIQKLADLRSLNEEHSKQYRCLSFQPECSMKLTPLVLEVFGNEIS

HEK-293T = assay: Cytotoxicity against human HEK293T cells assessed as cell viability by MTT assay; format: cell-based
Bile acid receptor [1] = target: T2, Bile acid receptor (Homo sapiens, UniProt Q96RI1); assay: Agonist activity at human FXR expressed in human HuH7 cells by luciferase reporter gene assay; format: cell-based, Huh-7
T2 sequence (Q96RI1 whole entry): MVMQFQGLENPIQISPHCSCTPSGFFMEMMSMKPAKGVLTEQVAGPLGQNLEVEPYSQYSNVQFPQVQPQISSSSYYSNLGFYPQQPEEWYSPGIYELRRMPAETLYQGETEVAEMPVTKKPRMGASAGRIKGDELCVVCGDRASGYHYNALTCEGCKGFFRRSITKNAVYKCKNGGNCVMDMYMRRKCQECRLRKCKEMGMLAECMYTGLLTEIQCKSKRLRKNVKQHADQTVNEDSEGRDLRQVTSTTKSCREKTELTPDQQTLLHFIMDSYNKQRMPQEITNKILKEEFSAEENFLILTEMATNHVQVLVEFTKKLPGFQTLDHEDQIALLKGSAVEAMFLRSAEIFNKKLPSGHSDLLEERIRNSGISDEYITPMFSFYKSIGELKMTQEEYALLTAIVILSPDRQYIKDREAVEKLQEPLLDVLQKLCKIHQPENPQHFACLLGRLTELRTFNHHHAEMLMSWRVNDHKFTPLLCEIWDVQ

Huh-7 = assay: Cytotoxicity against human HuH7 cells assessed as cell viability by MTT assay; format: cell-based
Bile acid receptor [2] = target: T2, Bile acid receptor; assay: Agonist activity at GST-fused FXR-LBD (unknown origin) incubated with Fluorecein-SRC2-2 coactivator peptide as substrate by TR-FRET assay
[3] = Cytotoxicity against mouse ST-2 cells assessed as cell viability upto 5 uM incubated for 12 days by WST-8 assay; format: cell-based; conditions: 288 h
In short: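 ST-2 mesenchymal stem cells kept 12 days in RPMI-1640 medium containing compound at 0–10 μM. Viability read by WST-8 assay and expressed relative to untreated (0 μM) cells set as 100%. Means ± S.D., n=5.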

SMILES: CC(C)c1onc(-c2c(Cl)cccc2Cl)c1COc1ccc(/C=C/c2cccc(C(=O)O)c2)c(Cl)c1
- IC50 (Vitamin D3 receptor): > 10000 nM

SMILES: CC(C)c1onc(-c2c(Cl)cccc2Cl)c1COc1ccc(-c2nc3ccc(C(=O)O)cc3n2CC(C)(C)C)cc1
- Activity (HEK-293T): Toxic
- EC50 (Bile acid receptor [1]): 13 nM
- Activity (Huh-7): Toxic
- EC50 (Bile acid receptor [2]): 24.8 nM

SMILES: CC(C)c1onc(-c2c(Cl)cccc2Cl)c1COc1ccc(-c2nc3cc(C(=O)O)ccc3n2C)cc1
- Activity (HEK-293T): Toxic
- Activity (Huh-7): Toxic

SMILES: CC(C)c1onc(-c2c(Cl)cccc2Cl)c1COc1ccc(-c2nc3ccc(C(=O)O)cc3n2C(C)C)cc1
- Activity (HEK-293T): Toxic
- Activity (Huh-7): Toxic

SMILES: CC(C)c1onc(-c2c(Cl)cccc2Cl)c1COc1ccc(-c2nc3ccc(C(=O)O)cc3n2CC2CCCCC2)c(Cl)c1
- Activity (HEK-293T): Toxic
- Activity (Huh-7): Toxic

SMILES: CCCn1c(-c2ccc(OCc3c(-c4c(Cl)cccc4Cl)noc3C(C)C)cc2)nc2ccc(C(=O)O)cc21
- Activity (HEK-293T): Toxic
- Activity (Huh-7): Toxic

SMILES: CC(C)c1onc(-c2c(Cl)cccc2Cl)c1COc1ccc(-c2nc3ccc(C(=O)O)cc3n2C2CCC2)cc1
- Activity (HEK-293T): Toxic
- Activity (Huh-7): Toxic

SMILES: CCCC(CCC)n1c(-c2ccc(OCc3c(-c4c(Cl)cccc4Cl)noc3C(C)C)cc2)nc2ccc(C(=O)O)cc21
- Activity (HEK-293T): Toxic
- Activity (Huh-7): Toxic
- IC50 (Vitamin D3 receptor): > 10000 nM

SMILES: CCC(CC)n1c(-c2ccc(OCc3c(-c4c(Cl)cccc4Cl)noc3C(C)C)cc2Cl)nc2ccc(C(=O)O)cc21
- Activity (HEK-293T): Toxic
- EC50 (Bile acid receptor [1]): 1.6 nM
- Activity (Huh-7): Toxic
- EC50 (Bile acid receptor [2]): 21.6 nM

SMILES: CC(C)c1onc(-c2c(Cl)cccc2Cl)c1COc1ccc(-c2nc3ccc(C(=O)O)cc3n2CC2CCCCC2)cc1
- Activity (HEK-293T): Toxic
- Activity [3]: Non-Toxic
- Activity (Huh-7): Toxic

SMILES: CC(=O)N1CCC(n2c(-c3ccc(OCc4c(-c5c(Cl)cccc5Cl)noc4C(C)C)cc3)nc3ccc(C(=O)O)cc32)CC1
- Activity (HEK-293T): Toxic
- Activity (Huh-7): Toxic
- IC50 (Vitamin D3 receptor): > 10000 nM

SMILES: CCC(CC)n1c(-c2ccc(OCc3c(-c4c(Cl)cccc4Cl)noc3C(C)C)cc2)nc2ccc(C(=O)O)cc21
- Activity (HEK-293T): Toxic
- Activity [3]: Non-Toxic
- Activity (Huh-7): Toxic

SMILES: CCC(CC)n1c(-c2ccc(OCc3c(-c4c(Cl)cccc4Cl)noc3C(C)C)cc2F)nc2ccc(C(=O)O)cc21
- Activity (HEK-293T): Toxic
- Activity (Huh-7): Toxic
- IC50 (Vitamin D3 receptor): > 10000 nM

SMILES: CCn1c(-c2ccc(OCc3c(-c4c(Cl)cccc4Cl)noc3C(C)C)cc2)nc2ccc(C(=O)O)cc21
- Activity (HEK-293T): Toxic
- Activity (Huh-7): Toxic

SMILES: CC(C)c1onc(-c2c(Cl)cccc2Cl)c1COc1ccc(-c2nc3ccc(C(=O)O)cc3n2C2CCCC2)cc1
- Activity (HEK-293T): Toxic
- Activity (Huh-7): Toxic

SMILES: CC(C)c1onc(-c2c(Cl)cccc2Cl)c1COc1ccc(-c2nc3ccc(C(=O)O)cc3n2C2CCCCC2)cc1
- Activity (HEK-293T): Toxic
- Activity (Huh-7): Toxic

SMILES: CC(C)c1onc(-c2c(Cl)cccc2Cl)c1COc1ccc(-c2nc3ccc(C(=O)O)cc3n2C2CC2)cc1
- Activity (HEK-293T): Toxic
- Activity (Huh-7): Toxic

SMILES: CC(C)c1onc(-c2c(Cl)cccc2Cl)c1COc1ccc(-c2nc3ccc(C(=O)O)cc3n2C)cc1Cl
- Activity (HEK-293T): Toxic
- Activity (Huh-7): Toxic

SMILES: CC(C)c1onc(-c2c(Cl)cccc2Cl)c1COc1ccc(-c2nc3ccc(C(=O)O)cc3n2CC2CCCCC2)c(F)c1
- Activity (HEK-293T): Toxic
- Activity (Huh-7): Toxic

SMILES: CC(C)c1onc(-c2c(Cl)cccc2Cl)c1COc1ccc(-c2nc3ccc(C(=O)O)cc3n2CC2CC2)cc1
- Activity (HEK-293T): Toxic
- Activity (Huh-7): Toxic

SMILES: CC(=O)C1CCC(Cn2c(-c3ccc(OCc4c(-c5c(Cl)cccc5Cl)noc4C(C)C)cc3)nc3ccc(C(=O)O)cc32)CC1 (stereo not drawn)
- Activity (HEK-293T): Toxic
- Activity (Huh-7): Toxic
- IC50 (Vitamin D3 receptor): > 10000 nM

SMILES: CC(C)c1onc(-c2c(Cl)cccc2Cl)c1COc1ccc(-c2nc3ccc(C(=O)O)cc3n2C)cc1
- Activity (HEK-293T): Toxic
- Activity (Huh-7): Toxic

SMILES: CC(C)c1onc(-c2c(Cl)cccc2Cl)c1COc1ccc(-c2nc3ccc(C(=O)O)cc3n2C)c(Cl)c1
- Activity (HEK-293T): Toxic
- Activity (Huh-7): Toxic

SMILES: CC(C)c1onc(-c2c(Cl)cccc2Cl)c1COc1ccc(-c2nc3ccc(C(=O)O)cc3n2Cc2ccc(F)cc2)cc1
- Activity (HEK-293T): Toxic
- Activity (Huh-7): Toxic

SMILES: CC(C)c1onc(-c2c(Cl)cccc2Cl)c1COc1ccc(-c2nc3ccc(C(=O)O)cc3n2C2CCCCCC2)cc1
- Activity (HEK-293T): Toxic
- Activity (Huh-7): Toxic

SMILES: CC(C)c1onc(-c2c(Cl)cccc2Cl)c1COc1ccc(-c2nc3ccc(C(=O)O)cc3n2-c2ccc(F)cc2)cc1
- Activity (HEK-293T): Toxic
- Activity (Huh-7): Toxic

SMILES: CC(C)Cn1c(-c2ccc(OCc3c(-c4c(Cl)cccc4Cl)noc3C(C)C)cc2)nc2ccc(C(=O)O)cc21
- Activity (HEK-293T): Toxic
- Activity (Huh-7): Toxic

From ChEMBL document CHEMBL4622925, “N1-Substituted benzimidazole scaffold for farnesoid X receptor (FXR) agonists accompanying prominent selectivity against vitamin D receptor (VDR)” (Bioorg Med Chem, 2020)
